According to ChEMBL document CHEMBL3352635 (Bioorg Med Chem Lett, 2014):
The source made the active and inactive calls. The calls are words filed in the database; no cut-off is given here.

Assays:
[1] = AUC in Sprague-Dawley rat at 30 mg/kg, po; format: ADME, organism-based; set-up: dose 30 mg/kg, route oral; conditions: plasma
In short: (§1)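 Plasma parent-drug concentration followed over time up to 8 h. AUC in µg*h/mL from the concentration–time profile. Cmax and Tmax taken from the profile.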

[2] = test system: Rattus norvegicus; experiment: Toxicity in rat assessed as gastric lesion and ulcer area at 200 mg/kg, po after 5 hrs; format: organism-based, Stomach; set-up: dose 200 mg/kg, route oral; conditions: in vivo
[3] = test system: Rattus norvegicus; experiment: Antiplatelet activity in Sprague-Dawley rat assessed as inhibition of TXB2 formation at 30 mg/kg, po od after 7 days by EIA relative to vehicle-treated control; format: functional; conditions: 168 h
In short: (§2)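 Sprague–Dawley rats dosed orally once daily for 7 days with aspirin 30 mg/kg or prodrug 44.82 mg/kg (equimolar), with vehicle 1 ml/kg as control. Serum TXB2 levels estimated. Inhibition expressed as % reduction versus vehicle.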

[4] = AUC in Wistar rat at 30 mg/kg, po; format: ADME, organism-based; set-up: dose 30 mg/kg, route oral; conditions: plasma
In short: (§3)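 Single oral dosing in Wistar rats to compare […]. Aspirin at 30 mg/kg or the prodrug at 44.83 mg/kg (equimolar to 30 mg/kg aspirin). Plasma aspirin measured over time. AUC in µg*h/mL.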

[5] = Metabolic stability in simulated intestinal fluid assessed as compound remaining at pH 6.8 after 120 mins by HPLC analysis; format: ADME; conditions: read-out: Stability
In short: (§4)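 Compounds incubated at 37 °C in simulated gastric fluid (pH 1.2), simulated intestinal fluid (pH 6.8) or 100% human plasma for up to 180 min. […] Half-life estimated from the decay.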

[6] = Metabolic stability in simulated intestinal fluid assessed as compound remaining at pH 6.8 after 20 mins by HPLC analysis; format: ADME; conditions: read-out: Stability; in short: as §4
[7] = AUC in Sprague-Dawley rat at 44.83 mg/kg, po; format: ADME, organism-based; set-up: dose 44.83 mg/kg, route oral; conditions: plasma; in short: as §1
[8] = Stability of the compound assessed as compound remaining at 50 degC measured immediately; format: physicochemical; conditions: read-out: Stability
In short: (§5)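 Solid-state storage stability at room temperature and at 50 °C, followed for up to 1 month (25 days for one compound). Remaining compound measured, along with the amounts of parent drug and salicylic acid generated.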

[9] = Stability of the compound assessed as compound remaining at RT after 1 month; format: physicochemical; conditions: read-out: Stability; in short: as §5
[10] = test system: Rattus norvegicus; experiment: Toxicity in rat assessed as gastric lesion and ulcer area at 298.8 mg/kg, po after 5 hrs; format: organism-based, Stomach; set-up: dose 298.8 mg/kg, route oral; conditions: in vivo
[11] = Stability of the compound assessed as compound remaining at 50 degC after 5 days; format: physicochemical; conditions: read-out: Stability; in short: as §5
[12] = test system: Rattus norvegicus; experiment: Antiinflammatory activity in Sprague-Dawley rat assessed as plasma nitrate/nitrite AUC at 14.94 mg/kg, po by Griess assay (reference value: 371.1 uM.h); format: functional, organism-based; set-up: dose 14.94 mg/kg
In short: (§6)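 Sprague–Dawley rats given compounds orally, with vehicle-dosed controls. […] Plasma nitrate/nitrite (NOx) measured by the Griess method as an indirect measure of NO released, over 8 h (sampling included 1, 2, 4 and 6 h). Plasma nitrate/nitrite AUC in µM*h.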

[13] = Metabolic stability in simulated intestinal fluid assessed as compound remaining at pH 6.8 after 2 mins by HPLC analysis; format: ADME; conditions: read-out: Stability; in short: as §4
[14] = Metabolic stability in simulated intestinal fluid assessed as compound remaining at pH 6.8 after 5 mins by HPLC analysis; format: ADME; conditions: read-out: Stability; in short: as §4
[15] = Metabolic stability in simulated gastric fluid assessed as compound remaining at pH 1.2 measured immediately by HPLC analysis; format: ADME; conditions: read-out: Stability; in short: as §4
[16] = Metabolic stability in simulated gastric fluid assessed as compound remaining at pH 1.2 after 2 mins by HPLC analysis; format: ADME; conditions: read-out: Stability; in short: as §4
[17] = test system: Rattus norvegicus; experiment: Antiinflammatory activity in Sprague-Dawley rat assessed as plasma nitrate/nitrite at 14.94 mg/kg, po up to 8 hrs; format: functional; in short: as §6
[18] = Metabolic stability in simulated intestinal fluid assessed as compound remaining at pH 6.8 measured immediately by HPLC analysis; format: ADME; conditions: read-out: Stability; in short: as §4
[19] = AUC in Wistar rat at 44.83 mg/kg, po; format: ADME, organism-based; set-up: dose 44.83 mg/kg, route oral; conditions: plasma; in short: as §3
[20] = Metabolic stability in simulated intestinal fluid assessed as compound remaining at pH 6.8 after 10 mins by HPLC analysis; format: ADME; conditions: read-out: Stability; in short: as §4
[21] = Metabolic stability in simulated gastric fluid assessed as compound remaining at pH 1.2 after 10 mins by HPLC analysis; format: ADME; conditions: read-out: Stability; in short: as §4
[22] = Stability of the compound assessed as compound remaining at RT measured immediately; format: physicochemical; conditions: read-out: Stability; in short: as §5
[23] = Metabolic stability in simulated gastric fluid assessed as compound remaining at pH 1.2 after 60 mins by HPLC analysis; format: ADME; conditions: read-out: Stability; in short: as §4
[24] = Half life in human plasma by HPLC analysis; format: ADME, cell-free; in short: as §4
[25] = Metabolic stability in simulated gastric fluid assessed as compound remaining at pH 1.2 after 5 mins by HPLC analysis; format: ADME; conditions: read-out: Stability; in short: as §4
[26] = test system: Rattus norvegicus; experiment: Antiplatelet activity in Sprague-Dawley rat assessed as inhibition of TXB2 formation at 44.82 mg/kg, po od after 7 days by EIA relative to vehicle-treated control; format: functional; conditions: 168 h; in short: as §2
[27] = Stability of the compound assessed as compound remaining at RT after 3 days; format: physicochemical; conditions: read-out: Stability
[28] = Metabolic stability in simulated gastric fluid assessed as compound remaining at pH 1.2 after 40 mins by HPLC analysis; format: ADME; conditions: read-out: Stability; in short: as §4
[29] = Half life in simulated gastric fluid at pH 1.2 by HPLC analysis; format: ADME; in short: as §4
[30] = Half life in simulated intestinal fluid at pH 6.8 by HPLC analysis; format: ADME; in short: as §4
[31] = Metabolic stability in simulated intestinal fluid assessed as compound remaining at pH 6.8 after 60 mins by HPLC analysis; format: ADME; conditions: read-out: Stability; in short: as §4
[32] = Stability of the compound assessed as compound remaining at 50 degC after 2 days; format: physicochemical; conditions: read-out: Stability
[33] = Stability of the compound assessed as compound remaining at RT after 18 days; format: physicochemical; conditions: read-out: Stability
[34] = Metabolic stability in simulated gastric fluid assessed as compound remaining at pH 1.2 after 20 mins by HPLC analysis; format: ADME; conditions: read-out: Stability; in short: as §4
[35] = Stability of the compound assessed as compound remaining at 50 degC after 1 month; format: physicochemical; conditions: read-out: Stability; in short: as §5
[36] = test system: Rattus norvegicus; experiment: Toxicity in rat assessed as gastric lesion and ulcer area at 138.67 mg/kg, po after 5 hrs; format: organism-based, Stomach; set-up: dose 138.67 mg/kg, route oral; conditions: in vivo
[37] = Metabolic stability in simulated gastric fluid assessed as compound remaining at pH 1.2 after 15 mins by HPLC analysis; format: ADME; conditions: read-out: Stability; in short: as §4
[38] = test system: Rattus norvegicus; experiment: Antiinflammatory activity in Sprague-Dawley rat assessed as plasma nitrate/nitrite at 41.60 mg/kg, po after 1 hr; format: functional; conditions: dose 41.6 mg/kg; in short: as §6
[39] = test system: Rattus norvegicus; experiment: Antiinflammatory activity in Sprague-Dawley rat assessed as plasma nitrate/nitrite at 41.60 mg/kg, po after 2 hrs; format: functional; conditions: dose 41.6 mg/kg; in short: as §6
[40] = Stability of the compound assessed as compound remaining at RT after 25 days; format: physicochemical; conditions: read-out: Drug metabolism; in short: as §5
[41] = Stability of the compound assessed as compound remaining at 50 degC after 25 days; format: physicochemical; conditions: read-out: Drug metabolism; in short: as §5
[42] = Metabolic stability in simulated gastric fluid assessed as compound remaining at pH 1.2 after 30 mins by HPLC analysis; format: ADME; conditions: read-out: Stability; in short: as §4
[43] = test system: Rattus norvegicus; experiment: Antiinflammatory activity in Sprague-Dawley rat assessed as plasma nitrate/nitrite at 41.60 mg/kg, po after 6 hrs relative to control; format: functional, organism-based; set-up: dose 41.6 mg/kg; in short: as §6
[44] = test system: Rattus norvegicus; experiment: Antiinflammatory activity in Sprague-Dawley rat assessed as plasma nitrate/nitrite AUC at 41.60 mg/kg, po by Griess assay (reference value: 371.1 uM.h); format: functional, organism-based; set-up: dose 41.6 mg/kg; in short: as §6
[45] = test system: Rattus norvegicus; experiment: Antiinflammatory activity in Sprague-Dawley rat assessed as plasma nitrate/nitrite at 41.60 mg/kg, po after 4 hrs; format: functional, organism-based; set-up: dose 41.6 mg/kg; in short: as §6

In the case of `CC(=O)Oc1ccccc1C(=O)O` [ASPIRIN], the AUC [1] is reported as 91100 ng·h/mL, the Activity [2] is reported as 93 mm2 and the inhibition in vivo at 30 mg/kg [3] is reported as 76%. It also gave an AUC [4] of 437000 ng·h/mL.
For `CC(=O)Oc1ccccc1C(=O)OC(C)O[N+](=O)[O-]` (centres undefined), the remaining at 2 h [5] was 0%, the remaining at 20 min [6] was 32% and the AUC [7] was 89800 ng·h/mL. For the same compound, the remaining at 0 days [8] was 99.1%, the remaining at 730.5 h [9] was 98.6% and the Activity [10] was 1 mm2. The remaining at 120 h [11] was 98.2%, the AUC [12] was 1480 µM·h and the remaining at 2 min [13] was 91%. The remaining at 5 min [14] was 82%, the remaining at 0 min [15] was 100% and the remaining at 2 min [16] was 78%. The Activity [17] was 180 µM, the remaining at 0 min [18] was 100% and the AUC [19] was 398000 ng·h/mL. For the same compound, the remaining at 10 min [20] was 52%, the remaining at 10 min [21] was 45% and the remaining at 0 days [22] was 99.1%. It also gave a remaining at 1 h [23] of 0%, a half-life [24] of under 5 min and a remaining at 5 min [25] of 65%. For the same compound, the inhibition in vivo at 44.82 mg/kg [26] was 72.6%, the remaining at 72 h [27] was 98.9% and the remaining at 40 min [28] was 12%. For the same compound, the half-life [29] was under 10 min, the half-life [30] was under 15 min and the remaining at 1 h [31] was 4%. It also gave a remaining at 48 h [32] of 98.8%, a remaining at 432 h [33] of 99% and a remaining at 20 min [34] of 14%. It also gave a remaining at 730.5 h [35] of 88.3%.
`CCCC(OC(=O)c1ccccc1OC(C)=O)O[N+](=O)[O-]` (centres undefined) showed an AUC [7] of 73500 ng·h/mL.
Compound `CCC(OC(=O)c1ccccc1OC(C)=O)O[N+](=O)[O-]` (centres undefined) has an AUC [7] of 53600 ng·h/mL.
`COc1ccc2cc([C@H](C)C(=O)OC(C)O[N+](=O)[O-])ccc2c1` (some centres undefined) showed an Activity [36] of 39 mm2, a remaining at 0 days [8] of 99.1% and a remaining at 0.25 h [37] of 65%. It also gave an Activity [38] of 150 µM, an Activity [39] of 120 µM and a remaining at 0 min [15] of 100%. For the same compound, the remaining at 600 h [40] was 98.9%, the remaining at 600 h [41] was 99% and the remaining at 10 min [21] was 75%. It also gave a remaining at 0 days [22] of 99.1%, a remaining at 1 h [23] of 0% and a remaining at 0.5 h [42] of 33%. For the same compound, the remaining at 5 min [25] was 85%, the Activity [43] was “inactive” and the AUC [44] was 687 µM·h. For the same compound, the half-life [29] was under 30 min and the Activity [45] was “inactive”.
